{"data": "Published values from different studies", "target": "Activin receptor type-2B (ACVR2B, Homo sapiens, UniProt Q13705)", "note": "Compare with care: the assays were run in different laboratories."}
{"Structure (SMILES)": "CN(C)c1nccc(-c2cnc3ncccn23)n1", "assay": "binding", "conditions": "1 µM", "remaining binding": "100%"}
{"Structure (SMILES)": "CN(C)C(=O)Cn1cc(-c2nc(C3(c4ccc(-c5cnc(N)nc5)cc4)CC3)no2)cn1", "assay": "binding, competition with immobilised ligand", "conditions": "1 µM", "remaining binding": "96%"}
{"Structure (SMILES)": "Cc1cnc(Nc2ccc(C(=O)N3CCC(N4CCCC4)CC3)cc2)nc1-c1cc2ccccc2s1", "assay": "binding, competition with immobilised ligand", "conditions": "1 µM", "remaining binding": "61%"}
{"Structure (SMILES)": "O=C(NCC1CCOCC1)c1n[nH]cc1NC(=O)c1c(F)cccc1F", "assay": "binding, competition with immobilised ligand", "conditions": "1 µM", "remaining binding": "98%"}
{"Structure (SMILES)": "O=C(NCCCN1CCOCC1)c1ccc(Nc2ncc(Cl)c(-c3ccc(Cl)s3)n2)cc1", "assay": "binding, competition with immobilised ligand", "conditions": "1 µM", "remaining binding": "81%"}
{"Structure (SMILES)": "COc1cnc(Nc2cccc(S(N)(=O)=O)c2)nc1N1CCN(c2ccccc2)CC1", "assay": "binding, competition with immobilised ligand", "conditions": "1 µM", "remaining binding": "100%"}
{"Structure (SMILES)": "N[C@H]1CCN(c2nccc(-c3cnn4ncccc34)n2)C1", "assay": "binding, competition with immobilised ligand", "conditions": "1 µM", "remaining binding": "93%"}
{"Structure (SMILES)": "O=C(c1ccc(Nc2ncc(Cl)c(-c3cc4ccccc4s3)n2)cc1)N1CCC(N2CCCC2)CC1", "assay": "binding, competition with immobilised ligand", "conditions": "1 µM", "remaining binding": "53%"}
{"Structure (SMILES)": "CO[C@@H](C)c1c(Nc2ccc([C@@H](N(C)C(=O)C3CCS(=O)(=O)CC3)C(F)(F)F)cc2)cnc2cc(Cl)nn12", "assay": "cell-free assay, competition with immobilised ligand", "conditions": "1 µM", "remaining binding": "100%"}
{"Structure (SMILES)": "CN(C)c1nccc(-c2cnn3ncccc23)n1", "assay": "binding, competition with immobilised ligand", "conditions": "1 µM", "remaining binding": "85%"}
{"Structure (SMILES)": "CC(=O)N1CCC(c2ccc(C(=O)NC(=N)N)cc2C(F)(F)F)CC1", "assay": "binding, competition with immobilised ligand", "conditions": "1 µM", "remaining binding": "100%"}
{"Structure (SMILES)": "c1cncc(-c2cccc(Nc3nccc(NC4CCCCC4)n3)c2)c1", "assay": "binding, competition with immobilised ligand", "conditions": "10 µM", "remaining binding": "85%"}
{"Structure (SMILES)": "CN(c1nccc(-c2cnn3ncccc23)n1)C1CC1", "assay": "binding", "conditions": "1 µM", "remaining binding": "100%"}
{"Structure (SMILES)": "O=c1nc(-c2ccccn2)sc2ccccc12", "assay": "binding, competition with immobilised ligand", "conditions": "1 µM", "remaining binding": "100%"}
{"Structure (SMILES)": "COc1ccnn2ncc(-c3ccnc(N(C)C)n3)c12", "assay": "binding", "conditions": "1 µM", "remaining binding": "100%"}
{"Structure (SMILES)": "CCN1CCN(Cc2ccc(C(=O)Nc3ccc(C)c(Oc4ccc5c(c4)CC(=O)N5)c3)cc2C(F)(F)F)CC1", "assay": "binding, competition with immobilised ligand", "conditions": "1 µM", "remaining binding": "100%"}
{"Structure (SMILES)": "CC1=C(C#N)C(c2ccc3c(c2)c(NC(=O)c2ccccc2C)nn3C)C(C#N)=C(C)N1", "assay": "binding, competition with immobilised ligand", "conditions": "1 µM", "remaining binding": "100%"}
{"Structure (SMILES)": "F[C@@H]1CCN(c2nccc(-c3cnn4ncccc34)n2)C1", "assay": "binding", "conditions": "1 µM", "remaining binding": "100%"}
{"Structure (SMILES)": "CN(C)CC#Cc1ccc(OCCCc2sc(N3CCc4cccc(C(=O)Nc5nc6ccccc6s5)c4C3)nc2C(=O)O)c(F)c1", "assay": "cell-free assay, competition with immobilised ligand", "conditions": "1 µM", "remaining binding": "100%"}
{"Structure (SMILES)": "COc1ncc2cc3ccccc3nc2c1C#N", "assay": "binding, competition with immobilised ligand", "conditions": "5 µM", "remaining binding": "90%"}
